Beta apoptosis – beta cell apoptosis inhibition; INS-1E cytokine-induced death, ATP luminescence, 48 h; percent of positive-control rescue, neutral wells zero; protection from apoptosis, % (no concentration beside the values); actives 0.8% (n = 300,000);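 active means Every replicate reaches about 75%, or at least half do and their mean reaches it too, limit read from the data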;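 further: higher means more ATP so stronger rescue from cytokine killing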
TAG inh – reduces triacylglycerol accumulation in H9c2 cells; inhibition, % at 12.5 µM; Nile Red lipid (TAG) fluorescence; cells loaded with 200 µM oleic acid; AID 651582; actives 0.66% (n = 230,000);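 active means pattern-corrected inhibition of lipid staining of at least 50% with the nuclear-stain viability signal not falling by more than 50%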
A1 inh – inhibitors of the anti-apoptotic protein A1, read as caspase activation; MEF A1-2A-BIM cells, Caspase-Glo 3/7 luminescence, 3 h; percent of clofoctol response, vehicle zero; caspase activation, % (concentration not given with the values); actives 0.066% (n = 330,000);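 active means over half of replicate activation scores above 10%, or exactly half above 10 with the replicate mean above 10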
CSC inhib – cancer stem cell inhibition; cancer stem cell-like cells viability, luminescence; inhibition, % at 7.5 µM; actives 1.1% (n = 300,000); AID 2717; in the data active means inhibition above about 75%; tested in HMLE shEcad cells
Calb FLC – C. albicans growth modulation with fluconazole; C. albicans CaCi-2 (fluconazole-resistant clinical isolate) + fluconazole, Alamar Blue growth, 48 h; growth inhibition, % (no concentration beside the values); actives 0.57% (n = 300,000); AID 1979;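 active means growth inhibition above about 58% in most replicates, limit read from the data, passing the limit was not always enough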;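 further: all wells also contain fluconazole at 8 µg/ml as a sub-toxic cotreatment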
T cruzi repl – blocks replication of Trypanosoma cruzi; T. cruzi beta-gal in NIH3T3, luminescence, 90 h; inhibition, % (test concentration not listed); actives 1.4% (n = 300,000);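 active means mean inhibition across valid replicates above about 55%, limit read from the data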;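 further: signal also drops with host cell toxicity which is not excluded here; higher percent means less beta-gal luminescence so fewer parasites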
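System – NIH/3T3 host cells with β-galactosidase reporter T. cruzi · Doses – single 50 nL compound addition per well in DMSO · Reagent – 5000 T. cruzi trypomastigotes/well · Medium – Low-serum DMEM with 2% FBS · Timing – ≥90 h infection period, 3 h prior cell attachment · Evaluation – parasite load inhibition, % · Technique – GalScreen luminescence, 60 min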
Hits are given with their value; – = inactive; ? = inconclusive; · = no result given. In the library only some 3.1% were active in any assay of this set; here they are far more common.

SMILES	Beta apoptosis	TAG inh	A1 inh	CSC inhib	Calb FLC	T cruzi repl
COc1ccc(/C=C/C(=O)N2c3ccccc3Sc3ccc(C(F)(F)F)cc32)cc1	–	·	–	–	–	57
COc1cccc(/C=N/NC(N)=S)c1OCc1ccccc1Cl	–	·	–	–	–	59
Cc1nn2c(N3CCOCC3)cc(C(C)(C)C)nc2c1-c1ccccc1	–	·	–	–	–	–
Oc1ccc(Cl)cc1CNCc1ccc(Cl)cc1	–	–	–	–	·	·
Cc1cccc(-c2nnc(C(C)Nc3cccc(C(=O)NC4CC4)c3)o2)c1 (stereo unspecified)	·	–	·	·	·	·
O=C(c1ccc(CSc2nc3ccncc3[nH]2)cc1)N1CCN(c2cccc(Cl)c2)CC1	–	–	–	–	–	54.8
COc1ccc(C(c2nnnn2Cc2ccccc2)N2CCN(c3ccccc3)CC2)cc1 (stereo unspecified)	–	–	–	–	–	–
NC1(C(=O)O)CCCCC1c1ccccc1 (stereo unspecified)	·	–	·	·	·	·
Oc1ccccc1/C=N/Nc1ncc(Br)cn1	87	·	–	–	–	–
OCC1(Cc2cccc(Cl)c2)CCCN(Cc2ccc(F)c(F)c2)C1 (stereo unspecified)	–	·	–	–	–	–
CCN1C(=O)CC(c2ccccc2)N(C2CCCC2)c2nc(Nc3ccc(C(=O)NC4CCN(C)CC4)cc3OC)ncc21 (stereo unspecified)	–	–	–	·	·	·
Cn1nnnc1Sc1ncnc2scc(-c3ccc(Br)cc3)c12	–	58	–	·	·	·
Cc1ccc2oc(C(=O)N3CCN(Cc4nccn4C)CC3)c(C)c2c1	–	·	–	–	–	–
C/C(=N\Nc1ccc(Cl)cc1)c1ccccn1	–	·	–	–	–	–
Cc1ccc(CNc2nc(-c3cccs3)nc3ccccc23)cc1	–	·	–	92	–	–
Cc1oncc1C(=O)Nc1cccc(C#N)c1	·	–	–	–	–	–
Cc1ccc(OCC(=O)OCC(=O)NC2CCCCCC2)cc1C	·	–	·	·	·	·
COc1ccc(O)c(-c2cc(-c3cccc(Br)c3)n[nH]2)c1	–	–	–	–	–	–
O=C(Nc1ccc(NC(=O)c2cccnc2)cc1)c1ccccc1	–	·	–	–	–	–
COc1cc(Cl)c(C)cc1NC(=O)CCN1C(=O)NC(C)(C)C1=O	·	–	·	·	·	·
COc1ccc(NS(=O)(=O)c2cccc(C(=O)NC3CCN(Cc4ccccc4)CC3)c2)cc1	–	–	–	–	–	63
Oc1ccc(-c2cc(-c3ccc(O)cc3)nc(-c3ccccc3)n2)cc1	–	·	–	104.8	–	55.4
Cc1cccc(NC2=C/C(=N/S(=O)(=O)c3cccs3)c3ccccc3C2=O)c1	105	–	–	119	·	·
COc1cc2nc(N(CCCN(C)C)C(=O)c3ccc(S(=O)(=O)N4CCc5ccccc5C4)cc3)sc2cc1OC	·	–	–	–	–	57
O=S(=O)(/N=C(/Nc1cccnc1Cl)c1ccccc1)c1ccccc1	–	–	–	–	·	·
SMILES	Beta apoptosis	TAG inh	A1 inh	CSC inhib	Calb FLC	T cruzi repl
NC(=S)N/N=C/c1ccc(-c2ccc(SC(F)F)cc2)o1	–	–	–	–	–	72
N=c1c2c(n(Cc3ccccc3)c3c1CCC3)CCC2	–	–	–	–	–	–
Cc1ccc([N+](=O)[O-])cc1N(CC(=O)Nc1ccc(S(=O)(=O)Nc2cccc(C(F)(F)F)c2)cc1)S(C)(=O)=O	99.4	·	–	100.2	–	61.2
CCCCCCSc1cc(-c2nc3cc(C)ccn3c2NCCCC)ccc1OC	–	–	–	77	–	–
C[C@@H](C(=O)Nc1nc(-c2ccccn2)cs1)N1C(=O)C2CCCCC2C1=O (stereo partly specified)	–	–	–	–	–	–
Nc1nonc1C(=O)N/N=C/c1cc(Br)ccc1O	–	·	–	–	101	–
CCc1nnc(NC(=O)Cn2ccc(C(F)(F)F)n2)s1	–	–	–	–	94.6	–
CCCCCCC1CC(C)(C(=O)CNc2nncs2)OC1=O (stereo unspecified)	–	–	–	–	–	62
COc1cc(CN2CCCC(CO)(Cc3cccc(Cl)c3)C2)cc(OC)c1O (stereo unspecified)	·	–	–	–	–	–
C[n+]1cn(CC(O)COCc2ccccc2)c2ccccc21 (stereo unspecified)	–	·	–	–	–	–
NC(=S)N/N=C/c1ccccc1OCCSc1ccc(Cl)cc1	–	·	–	–	–	57
CC(=O)c1cccc(NC(=O)CN2C(=O)NC(C)(C)C2=O)c1	–	–	–	–	·	·
Cc1ccc2nc(C)c(CN3CCN(c4ccc([N+](=O)[O-])cc4Cl)CC3)n2c1	104	·	–	–	?	–
Cc1c(C(=O)NCC2CCCO2)oc2ccc(S(=O)(=O)N3CC(C)CC(C)C3)cc12 (stereo unspecified)	·	–	–	–	–	–
COc1cc(C2c3c(c(C)c(C)oc3=O)Oc3c(C)c(C)oc(=O)c32)ccc1OS(=O)(=O)c1ccc(C)cc1	–	–	–	–	·	·
COc1ccc2cc(-c3ccccc3F)ncc2c1	–	–	–	–	·	·
COC(=O)Nc1cc(C(=O)c2ccc(Cl)cc2Cl)c[nH]1	–	·	–	–	–	–
Cc1ccc(S(=O)(=O)/N=C2\C=C(NS(=O)(=O)c3ccccc3)C(=O)c3ccccc32)cc1	·	–	·	·	·	·
Cc1ccc(Cn2c(=N)n(CC(O)COc3ccccc3)c3ccccc32)cc1 (stereo unspecified)	–	·	–	–	?	59
Cc1ccc(-n2ccc(=O)c(C(=O)Nc3ccc(S(=O)(=O)Nc4nccs4)cc3)n2)cc1	–	·	–	–	–	–
NC(=O)NC(=O)COC(=O)c1ccc(Cl)c(S(=O)(=O)N(Cc2ccccc2)c2ccc(Cl)cc2)c1	–	–	–	85.9	–	–

Screening data deposited in PubChem BioAssay by several laboratories.
